ChEMBL document CHEMBL3091450, “Melosuavines A-H, cytotoxic bisindole alkaloid derivatives from Melodinus suaveolens” (J Nat Prod, 2013)

What was measured:
Format in all cases: functional, cell-based
A549 = assay: Cytotoxicity against human A549 cells after 48 hrs by MTT assay; conditions: A549, 48 h
How it was run: (§1)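 Cells kept in RPMI-1640 or DMEM with 10% FBS, 37 °C, 5% CO2. Adherent lines plated and left 12 h to attach; suspension cells (HL-60) plated at 1 × 10^5 cells/mL just before dosing. Compounds in DMSO at 0.064, 0.32, 1.6, 8 and 40 μM, triplicate wells, 48 h; cisplatin positive control. MTT viability read-out, IC50 by Reed and Muench method.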

MCF7 = assay: Cytotoxicity against human MCF7 cells after 48 hrs by MTT assay; conditions: MCF7, 48 h; how it was run: as §1
HL-60 = assay: Cytotoxicity against human HL60 cells after 48 hrs by MTT assay; conditions: HL-60, 48 h; how it was run: as §1
[1] = Cytotoxicity against human […] cells after 48 hrs by MTT assay; how it was run: as §1
SW480 = assay: Cytotoxicity against human SW480 cells after 48 hrs by MTT assay; conditions: SW480, 48 h; how it was run: as §1

For `C=C[C@]12C=C[C@@H](c3cc4c(cc3O)NC3=C(C(=O)OC)C[C@]5(CC)C=CCN6CC[C@@]34[C@@H]65)N3CC[C@@]4(c5ccccc5NC(=O)[C@]4(C(=O)OC)C1)[C@@H]32` (relative stereo), the IC50 (A549) was 8.9 µM, the IC50 (MCF7) was 6.1 µM and the IC50 (HL-60) was 2.8 µM. The IC50 [1] was 3.1 µM and the IC50 (SW480) was 2.9 µM.
For `CC[C@]12C=CCN3CC[C@]4(C(=C(C(=O)OC)C1)Nc1cc(O)c([C@@H]5C=C[C@@]6(CC)CC(C(=O)OC)=C7Nc8cc(O)ccc8[C@@]78CCN5[C@@H]68)cc14)[C@@H]32` (relative stereo), the IC50 (A549) was 7.5 µM, the IC50 (MCF7) was 6.6 µM and the IC50 (HL-60) was 3.5 µM. It also gave an IC50 [1] of 3.6 µM and an IC50 (SW480) of 4 µM.
For `CC[C@]12C=CCN3CC[C@]4(C(=C(C(=O)OC)C1)Nc1cc(O)c([C@H]5C=C[C@@]6(CC)CC(C(=O)OC)=C7Nc8cc(O)ccc8[C@@]78CCN5[C@@H]68)cc14)[C@@H]32` (relative stereo), the IC50 (A549) was 12.4 µM, the IC50 (MCF7) was 10.7 µM and the IC50 (HL-60) was 4.8 µM. It also gave an IC50 [1] of 12.6 µM and an IC50 (SW480) of 12.5 µM.
Work on `CC[C@]12C=CCN3CC[C@]4(C(=C(C(=O)OC)C1)Nc1cc(O)c([C@@H]5C[C@]67c8ccccc8N[C@@]68CC[C@]6(C=CCN5[C@@H]67)C[C@H]8C(=O)OC)cc14)[C@@H]32` (relative stereo) yielded an IC50 (A549) of 3.4 µM, an IC50 (MCF7) of 9.5 µM and an IC50 (HL-60) of 1 µM. It also gave an IC50 [1] of 3.1 µM and an IC50 (SW480) of 3.8 µM.
In the case of `CC[C@]12C=CCN3CC[C@]4(C(=C(C(=O)OC)C1)Nc1cc(O)c([C@@H]5[C@@H]6O[C@@H]6[C@]67CC[C@@]8(Nc9ccccc9[C@@]89CCN5[C@@H]69)[C@H](C(=O)OC)C7)cc14)[C@@H]32` (relative stereo), the IC50 (A549) is reported as greater than 40 µM, the IC50 (MCF7) is reported as greater than 40 µM and the IC50 (HL-60) is reported as greater than 40 µM. It also gave an IC50 [1] greater than 40 µM and an IC50 (SW480) greater than 40 µM.
Molecule `C=C[C@]12C=CCN3[C@@H](c4cc5c(cc4O)NC4=C(C(=O)OC)C[C@]6(CC)C=CCN7CC[C@@]45[C@@H]76)C[C@@]4(c5ccccc5NC(=O)[C@]4(C(=O)OC)C1)[C@@H]32` (relative stereo) has an IC50 (A549) greater than 40 µM, an IC50 (MCF7) greater than 40 µM and an IC50 (HL-60) of 17.6 µM. The IC50 [1] was 29 µM and the IC50 (SW480) was greater than 40 µM.
Molecule `C=C[C@]12C=C[C@H](c3cc4c(cc3O)NC3=C(C(=O)OC)C[C@]5(CC)C=CCN6CC[C@@]34[C@@H]65)N3CC[C@@]4(c5ccccc5NC(=O)[C@]4(C(=O)OC)C1)[C@@H]32` (relative stereo) has an IC50 (A549) of 11 µM, an IC50 (MCF7) of 11.6 µM and an IC50 (HL-60) of 2.6 µM. The IC50 [1] was 5.9 µM and the IC50 (SW480) was 9.8 µM.
In the case of `CC[C@]12C=CCN3CC[C@]4(C(=C(C(=O)OC)C1)Nc1cc(O)c([C@@H]5[C@@H]6O[C@@H]6[C@@]6(CC)CC(C(=O)OC)=C7Nc8cc(O)ccc8[C@@]78CCN5[C@@H]68)cc14)[C@@H]32` (relative stereo), the IC50 (A549) is reported as 9.7 µM, the IC50 (MCF7) is reported as 11.6 µM and the IC50 (HL-60) is reported as 5.5 µM. It also gave an IC50 [1] of 13.8 µM and an IC50 (SW480) of 14.4 µM.
`CC[C@]12C=CCN3CCc4c(n(c5ccccc45)[C@@H](c4cc5c(cc4OC)NC4=C(C(=O)OC)C[C@]6(CC)C=CCN7CC[C@@]45[C@@H]76)C1)[C@@H]32` (relative stereo) showed an IC50 (A549) greater than 40 µM, an IC50 (MCF7) greater than 40 µM and an IC50 (HL-60) greater than 40 µM. The IC50 [1] was greater than 40 µM and the IC50 (SW480) was greater than 40 µM.
Molecule `CC[C@]12C=CCN3CCc4c(n(c5ccccc45)[C@@H](c4cc5c(cc4O)NC4=C(C(=O)OC)C[C@]6(CC)C=CCN7CC[C@@]45[C@@H]76)C1)[C@@H]32` has an IC50 (A549) of 14.3 µM, an IC50 (MCF7) of 9.5 µM and an IC50 (HL-60) of 3.6 µM. For the same molecule, the IC50 [1] was 10 µM and the IC50 (SW480) was 9.7 µM.
